Measured values published in article PMC10165662 (Bioorganic & medicinal chemistry letters, 2023).
“Also recorded” adds a separate entry of the source. Peptide text beside a SMILES is read from it. * marks the point of attachment. AMC = Cc1cc(=O)oc2cc(N*)ccc12

Molecular target: 20S proteasome (sCP), β5 subunit (Homo sapiens, UniProt P28074)
Type: biochemical
Conditions: Figures 2C and 4B
Summary of the method: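 Purified human constitutive 20S proteasome (5 nM) incubated with LLVY-conjugated test substrate (10 μM in aminocoumarin time course) up to 4 h at 37 °C. Free LLVY [M+H] EIC quantified by single-quadrupole LC-MS against a purified LLVY standard curve (20–1250 pmol; LOQ 20 pmol), giving % cleaved. Reference fluorogenic substrates included each replicate; triplicates; one-way ANOVA.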

Cc1cc(=O)oc2cc(NC(=O)[C@H](Cc3ccc(O)cc3)NC(=O)[C@@H](NC(=O)[C@H](CC(C)C)NC(=O)[C@@H](N)CC(C)C)C(C)C)ccc12 [LLVY-AMC] (H-LLVY-{AMC})
Rate of hydrolysis by the sCP in time-dependent MS analysis (in words): hydrolyzed by the sCP faster than TAS-1; also recorded: faster rate than the molecule with 6-aminocoumarin
